According to ChEMBL document CHEMBL1129956, “4-substituted-3-phenylquinolin-2(1H)-ones: acidic and nonacidic glycine site N-methyl-D-aspartate antagonists with in vivo activity” (J Med Chem, 1997):

Columns and labels:
Mus musculus [1] = assay: compound was evaluated in vivo for their ability to protect against audiogenic seizure in DBA/2 mice when administered 10 mg/kg ip 30 min prior to noise stimulation out of 8 mice tested; type: functional; conditions: route intraperitoneal
Outline: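 DBA/2 mice given compound intraperitoneally 30 min before noise stimulation, with protection from audiogenic seizure scored. Results are reported as an ED50 (mg/kg) or as number of mice protected per number tested at a single dose.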

[2] = molecular target: Glutamate receptor ionotropic, NMDA 1 (Rattus norvegicus, UniProt P35439); assay: In vitro ability to displace [3H]L-689,560 binding to glycine site on the N-methyl-D-aspartate (NMDA) glutamate receptor 1 from rat cortical membranes
Outline: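 Glycine-site antagonist [3H]L-689,560 displaced from rat cortex/hippocampus membranes. IC50 (concentration inhibiting 50% of specific binding) taken from 5-point inhibition curves as the geometric mean of at least three experiments. A compound giving under 50% inhibition at 100 μM in two experiments is reported as >100 μM.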

Mus musculus [3] = assay: Evaluated in vivo for their ability to protect against audiogenic seizure in DBA/2 mice when administered 20 mg/kg ip 30 min prior to noise stimulation out of 8 mice tested; conditions: route intraperitoneal

N#CCOc1c(-c2cccc(Oc3ccccc3)c2)c(O)nc2cc(Cl)ccc12
No. of mice protected (Mus musculus [1]): 1
IC50 [2]: 1.2 µM
No. of mice protected (Mus musculus [3]): 8
